tim23-1 inh – inhibits growth of tim23-1 mutant yeast. S. cerevisiae tim23-1 growth, BacTiter-Glo luminescence, 24 h. inhibition, % at 20 µM. hit rate 1.3% among 330,000. AID 463212;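 active = growth inhibition of the mutant yeast at or above 50%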;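 also: temperature-sensitive mutant grown at 25 °C; plate controls were DMSO-treated mutant yeast for no effect and medium wells lacking yeast for full effect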
TIM10 inh – inhibits growth of TIM10 yeast strain; hit rate 1.4% among 330,000; inhibition, % at 10 µM; AID 463195; S. cerevisiae TIM10 strain growth, BacTiter-Glo luminescence, 24 h;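 active = inhibition of 40% or more at the single tested concentration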;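 also: wild-type TIM10 isogenic control strain grown at permissive 25 °C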
XBP1 UPR activ – adaptive UPR (XBP1) activation. CHO-XBP1 luciferase reporter, IRE1-XBP1 UPR activation, luminescence; percent of tunicamycin response, DMSO as zero. activation, % at 20 µM. hit rate 0.33% among 330,000. AID 463104;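 active = versus positive control, 20 µM dose yields 30% or more activation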;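 also: 100% = tunicamycin at 10 µg/mL and 0% = DMSO only wells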
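Material – CHO cell line with stable XBP1 luciferase reporter · Buffer or medium – F12 plus 10% FBS · Compound – single point, 20 µM final compound, 1% DMSO · Schedule – 16-18 h cell attachment at 37 °C, then 6 h compound exposure · Signal – Steady-Glo luminescence read · Benchmarks – high control tunicamycin 10 µg/mL final, low control DMSO vehicle only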
tim10-1 inh – tim10-1 yeast growth inhibition; S. cerevisiae tim10-1 ts strain growth, BacTiter-Glo, 24 h; inhibition, % at 20 µM; hit rate 2.2% among 330,000; AID 463190;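 active = inhibition of at least 40%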;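 also: mutant grown at 25 °C; 0% = DMSO wells with yeast and 100% = wells holding no yeast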
CHOP UPR activ – apoptotic UPR (CHOP) activation. CHO-CHOP luciferase reporter, luminescence; percent of tunicamycin response over DMSO baseline. activation, % at 10 µM. hit rate 0.34% among 330,000;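 active = at 10 µM dose, activation of 40% or more, normalized to positive control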;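 also: 100% = tunicamycin at 10 µg/mL and 0% = DMSO alone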
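Test system: CHO-CHOP cells, stable luciferase reporter of PERK-eIF2a-CHOP signalling | Quantity: 500 CHO-CHOP cells per well | Buffer or medium: F12 plus 10% serum | Compound dosing: 10 µM single point, 0.5% DMSO | Schedule: 6 h compound treatment, 37 °C | Signal: Luciferase luminescence | Control set: Tunicamycin high control, DMSO low control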
tim10-1 conf – confirmation of tim10-1 mutant yeast growth inhibitors; S. cerevisiae tim10-1 ts strain growth, BacTiter-Glo, 24 h; inhibition, % at 20 µM; shares compounds with tim10-1 inh; hit rate 56% among 7,400; AID 463213;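 active = inhibition of yeast growth at or above a set limit in either of two repeat tests at 20 µM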;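 also: tim10-1 mutant grown at permissive 25 °C to find synthetic lethal compounds; 0% = DMSO yeast wells and 100% = medium wells without yeast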
TIM10 conf – TIM10 yeast growth inhibition, confirmed. shares compounds with TIM10 inh. S. cerevisiae tim10 strain growth, BacTiter-Glo luminescence, 24 h. inhibition, % at 10 µM. hit rate 63% among 4,600. AID 463215;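 active = inhibition of yeast growth at or above a set limit in either of two replicates at 10 µM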;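 also: this counterscreen used the strain with wild-type TIM10; 0% = yeast with DMSO and 100% = medium wells lacking yeast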
An asterisk follows results filed as active; / = not tested or not shown. The list is not random: actives were taken first. Their share in the collection is about 3.9%.

SMILES | tim23-1 inh | TIM10 inh | XBP1 UPR activ | tim10-1 inh | CHOP UPR activ | tim10-1 conf | TIM10 conf
CCCn1c(SCC(=O)N(C2CCCCC2)C2CCS(=O)(=O)C2)n[nH]c1=O (stereo not drawn) | 10 | 2 | -1 | 9 | 0 | / | /
Cc1noc(C)c1COc1ccccc1C(=O)N(C)Cc1ccc(F)cc1 | 18 | 16 | -1 | 21 | 0 | / | /
CN1CCN(C(=O)CCN2C(=O)/C(=C/c3ccccc3Cl)SC2=S)CC1 | 40 | 44* | -3 | 44* | 2 | 24 | 28
COc1ccc(-c2ccccc2[C@H]2[C@@H]3C=CC[C@@H](C)[C@@H]3C(=O)N2Cc2ccccc2)cc1 | 47 | 9 | 0 | 24 | 3 | / | /
CCS(=O)(=O)N1Cc2ccccc2CC1C(=O)NCCc1c[nH]c2ccccc12 (stereo not drawn) | 8 | -14 | 4 | 12 | 1 | / | /
Cc1ccnc(NC(=O)c2ccc([N+](=O)[O-])s2)c1 | 34 | 69* | -2 | 75* | 6 | 72* | 80*
C/C(=N\N=C1\NC(=O)C(CC(=O)Nc2ccc(C)c(Cl)c2)S1)C(C)(C)C (stereo not drawn) | 21 | 44* | -1 | 52* | -2 | 32* | 23
Cc1ccc(/C(N)=N/OC(=O)c2ccco2)cc1 | 38 | 52* | 1 | 46* | 2 | 34* | 37*
CCS(=O)(=O)c1ccc2oc(Nc3cc(C)cc(C)c3)nc2c1 | 43 | 43* | 3 | 47* | -1 | 37* | 37*
NC(=O)C1CCN(CC(=O)NC(=O)NC2CCCC2)CC1 | 11 | 12 | 2 | 7 | 1 | / | /
Cc1ccnc(N2CCC(C(=O)Nc3cccc(C(F)(F)F)c3)CC2)n1 | 47 | 42* | 1 | 52* | -1 | 48* | 30*
O=C(c1ccco1)N1CCN(C(=S)Nc2cccc([N+](=O)[O-])c2)CC1 | -2 | 14 | -2 | 1 | 1 | / | /
O/N=C/c1cc(Cl)ccc1OCc1cccc2ccccc12 | 48 | 44* | 4 | 63* | 3 | 24 | 50*
O=[N+]([O-])c1nn(-c2ccc3c(c2)OCCO3)n(O)c1=NC1CCCCC1 | 46 | 49* | -1 | 56* | 4 | 46* | 43*
CN(C)C(CNC(=O)c1cccc(S(=O)(=O)N2CC3(C)CC2CC(C)(C)C3)c1)c1ccco1 (stereo not drawn) | 32 | 18 | 2 | 34 | -2 | / | /
Cc1ccc(-c2nc3c(=O)n(C)c4ccccc4c3o2)cc1 | 45 | 58* | 5 | 52* | 2 | 31* | 64*
CCOc1ccc(NC(=S)N(Cc2ccc(N(C)C)cc2)Cc2ccco2)cc1 | 38 | 46* | -2 | 52* | -1 | 43* | 36*
O=C(CCC(=O)Nc1nnc(C2CCCCC2)s1)NCc1ccc(F)cc1 | 10 | 11 | 2 | 3 | -1 | / | /
COc1ccc(N2CCN(C3CCCN(C(=O)CCN4CCCCO4)C3)CC2)cc1 (stereo not drawn) | 1 | 0 | -5 | 0 | -1 | / | /
O=C(Oc1ccc(/C=N/O)cc1)c1ccccc1Cl | 47 | 57* | 7 | 52* | 7 | 45* | 29
Oc1ccc(-c2nccc(-c3ccc(Br)cc3)n2)cc1 | 44 | 41* | 16 | 47* | 5 | 49* | 64*
O=C(O)c1ccc(-c2cccc([N+](=O)[O-])c2)o1 | 2 | -7 | 1 | -16 | -2 | / | /
O=C(Nc1ccc(Br)cc1)c1cccn1-c1ncc(C(F)(F)F)cc1Cl | 47 | 52* | -3 | 47* | 0 | 43* | 43*
O=C(NC(=S)NCC1CCCO1)c1ccccc1[N+](=O)[O-] (stereo not drawn) | 0 | -1 | -5 | -5 | -1 | / | /
CCCCCCC(=O)N(O)C1CC(=O)N(Cc2ccccc2)C1=O (stereo not drawn) | 24 | 43* | -1 | 45* | 1 | 41* | 27
SMILES | tim23-1 inh | TIM10 inh | XBP1 UPR activ | tim10-1 inh | CHOP UPR activ | tim10-1 conf | TIM10 conf
C=C1CCC[C@]2(C)C[C@H]3OC(=O)C(CNC(C)(CO)CO)[C@H]3CC12 (stereo partly drawn) | 44 | 43* | -4 | 51* | 2 | 52* | 50*
COc1ccc2c(c1)c1nnc(SC)nc1n2C | 43 | 81* | 4 | 63* | 3 | 66* | 81*
Cc1ccc(NS(=O)(=O)c2ccc(C(=O)Nc3nncs3)cc2)cc1 | -4 | -6 | -4 | -5 | -1 | / | /
COc1cc(C(=O)N=c2sccn2C)c([N+](=O)[O-])cc1OC | 4 | 11 | 0 | 3 | 0 | / | /
CC(C)(C)c1cc(C(=O)N/N=C/c2ccc(F)cc2)n(-c2ccccc2)n1 | 46 | 45* | 1 | 51* | 0 | 34* | 24
N/C(=N\OC(=O)Cc1ccccc1[N+](=O)[O-])c1ccccn1 | 12 | -17 | 1 | 8 | 3 | / | /
CN(CC1CCCO1)S(=O)(=O)c1ccc(C(=O)Nc2ccc(S(N)(=O)=O)cc2)cc1 (stereo not drawn) | 11 | 19 | 5 | 0 | -1 | / | /
Cc1cc(=O)[nH]c2nnc(-c3ccc(Cl)cc3)n12 | -5 | 5 | -1 | -7 | -1 | / | /
CCN(CC)CCCNc1nc2ccccc2c2nc(-c3ccncc3)nn12 | 8 | 18 | -3 | 7 | 2 | / | /
COc1ccc(-c2nc(-c3ccccc3)nc(N3CCN(C)CC3)c2C#N)cc1 | 50 | 53* | 10 | 45* | 0 | 22 | 26
COc1cccc(-n2c(SCC(N)=O)nnc2-c2c[nH]c3ccccc23)c1 | -1 | -10 | -4 | 0 | -1 | / | /
Cc1ccc(Sc2ncccc2C(=O)N(C)Cc2cccs2)c(C)c1 | 30 | 32 | 0 | 33 | 1 | / | /
CCN(CC)c1ncnc2c1ncn2Cc1c(Cl)cccc1Cl | 41 | 42* | 1 | 50* | 0 | 37* | -8
COc1ccc(-c2ccc(-c3cc(=O)oc4cc(OC)c(OC)c(OC)c34)cc2)cc1OC | 28 | -7 | 0 | 11 | 2 | / | /
Cc1ccccc1OCC(=O)NNC(=O)Cn1[nH]c(=O)c2ccccc2c1=O | 1 | -6 | -1 | 0 | 1 | / | /
COc1ccc(S(=O)(=O)n2nc(OC(C)=O)cc2N)cc1 | 9 | 14 | -1 | 8 | 2 | / | /
Cc1cc(Br)c(Cl)cc1NC(=O)CN1C(=O)C2C3CC(c4ccccc4)C(C3)C2C1=O (stereo not drawn) | 35 | 52* | 0 | 52* | 2 | 43* | 5
N/C(=N\OC(=O)c1cc([N+](=O)[O-])ccc1Cl)c1ccccn1 | 28 | 10 | 0 | 19 | 7 | / | /
CC(C)NC(=O)CSc1ccccc1C(=O)N1CCN(S(=O)(=O)Cc2ccccc2)CC1 | 5 | -3 | 2 | 1 | 1 | / | /
